Experimental data taken from ChEMBL document CHEMBL4351008, “Discovery of novel pyrimidine-based benzothiazole derivatives as potent cyclin-dependent kinase 2 inhibitors with anticancer activity” (Eur J Med Chem, 2019).

Experiments:
HeLa = assay: Antiproliferative activity against human HeLa cells incubated for 48 hrs by MTT assay; format: functional, cell-based
In short: (§1)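 Cells kept at 37 °C in humidified 5% CO2: MDA-MB-231, MCF-7, HeLa and HCT116 in RPMI-1640; PC-3 in DMEM/F12; both media had 10% FBS. Compounds came from 60 mM DMSO stocks diluted in medium. At 70–80% confluence, cells got fresh medium with compound for 48 h at 37 °C, with 0.1% DMSO as negative control. MTT (5 mg/mL stock) was added for 4 h, and formazan was dissolved in DMSO and read at 570 nm. % inhibition was taken relative to control, IC50 was fitted, and data are mean ± SD of three independent experiments in duplicate.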

HCT-116 = assay: Antiproliferative activity against human HCT116 cells incubated for 48 hrs by MTT assay; format: functional, cell-based; conditions: HCT-116, 48 h; in short: as §1
MDA-MB-231 = assay: Antiproliferative activity against human MDA-MB-231 cells incubated for 48 hrs by MTT assay; format: functional, cell-based; conditions: MDA-MB-231, 48 h; in short: as §1
MCF7 = assay: Antiproliferative activity against human MCF7 cells incubated for 48 hrs by MTT assay; format: functional, cell-based; conditions: MCF7, 48 h; in short: as §1
PC-3 = assay: Antiproliferative activity against human PC3 cells incubated for 48 hrs by MTT assay; format: functional, cell-based; conditions: PC-3, 48 h; in short: as §1
CDK2/Cyclin A2 = CDK2/Cyclin A2 (Homo sapiens, UniProt P24941); assay: Inhibition of CDK2/cyclin A2 (unknown origin) using histone H1 and ATP as substrate incubated for 40 mins by kinase-glo luminescence assay; format: protein-complex assay
[1] = molecular target: CDK2/Cyclin A2 (Homo sapiens) (UniProt P24941+P20248); assay: Inhibition of CDK2/cyclin A2 (unknown origin) using histone H1 and ATP as substrate at 1 uM incubated for 40 mins by kinase-glo luminescence assay relative to control; format: protein-complex assay
In short: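 Recombinant CDK2/cyclin A2 (0.2 µg/mL) was run with 0.1 mg/mL histone H1 and 10 µM ATP in 40 mM Tris pH 7.4, 10 mM MgCl2, 0.1 mg/mL BSA and 1 mM DTT, for 40 min at 30 °C. Compound was tested at 1 µM final, with 1% DMSO final. Remaining ATP was quantified by Kinase-Glo Plus luminescence, which is inversely related to kinase activity.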

Row | SMILES | IC50 (HeLa) [µM] | IC50 (HCT-116) [µM] | IC50 (MDA-MB-231) [µM] | IC50 (MCF7) [µM] | IC50 (PC-3) [µM] | IC50 (CDK2/Cyclin A2) [µM] | inhibition [1] [%]
1 | COc1cccc(Nc2ncc(C)c(Nc3nc4ccccc4s3)n2)c1 | > 50 | > 50 | > 50 | > 50 | > 50 |  | 
2 | Cc1cnc(Nc2ccc(S(N)(=O)=O)cc2)nc1Nc1nc2ccc(F)cc2s1 | 3.46 | 2.01 | 7.58 | > 50 | 6.98 |  | 
3 | Cc1ccc2nc(Nc3nc(Nc4ccc(S(N)(=O)=O)cc4)ncc3F)sc2c1 | 1.89 | 1.46 | 6.39 | 24.5 | 4.96 | 0.0214 | 92
4 | Cc1ccc2nc(Nc3ccnc(Nc4ccc(S(C)(=O)=O)cc4)n3)sc2c1 | 2.3 | 1.75 | 4.44 | > 50 | > 50 |  | 77
5 | Cc1cnc(Nc2ccc(Cl)cc2)nc1Nc1nc2ccccc2s1 | > 50 | > 50 | > 50 | > 50 | > 50 |  | 
6 | CS(=O)(=O)c1ccc(Nc2nccc(Nc3nc4ccc(Cl)cc4s3)n2)cc1 | 1.4 | 1.35 | > 50 | > 50 | > 50 |  | 
7 | COc1ccc2nc(Nc3nc(Nc4ccc(S(N)(=O)=O)cc4)ncc3C)sc2c1 | 36.7 | 7.86 | > 50 | > 50 | > 50 |  | 
8 | CS(=O)(=O)c1ccc(Nc2nccc(Nc3nc4ccccc4s3)n2)cc1 | 11.3 | 8.37 | 5.91 | 10.6 | 1.71 |  | 80
9 | CS(=O)(=O)c1ccc(Nc2nccc(Nc3nc4ccc(F)cc4s3)n2)cc1 | 0.56 | 0.86 | 2.08 | > 60 | 1.94 |  | 89
10 | NS(=O)(=O)c1ccc(Nc2nccc(Nc3nc4ccccc4s3)n2)cc1 | 2.06 | 5.17 | 5 | 15.3 | 3.1 |  | 84
11 | COc1ccc2nc(Nc3ccnc(Nc4ccc(S(N)(=O)=O)cc4)n3)sc2c1 | 1.73 | 1.48 | 6.24 | 11 | 3.03 |  | 
12 | Cc1cnc(Nc2ccc(N3CCCCC3)cc2)nc1Nc1nc2ccccc2s1 | 4.34 | 18.7 | 37.2 | > 50 | > 50 |  | 
13 | Cc1cnc(Nc2ccc(C(C)C)cc2)nc1Nc1nc2ccccc2s1 | > 50 | > 50 | > 50 | > 50 | > 50 |  | 
14 | Cc1cnc(Nc2ccc([N+](=O)[O-])cc2)nc1Nc1nc2ccccc2s1 | 34.3 | 6.33 | 22.5 | > 50 | > 50 |  | 
15 | CS(=O)(=O)c1ccc(Nc2ncc(F)c(Nc3nc4ccccc4s3)n2)cc1 | 3.17 | 3.27 | 4.98 | 6.88 | 2.83 | 0.0127 | 95
16 | CS(=O)(=O)c1ccc(Nc2ncc(F)c(Nc3nc4ccc(Cl)cc4s3)n2)cc1 | > 50 | 20.7 | 11.1 | > 50 | > 50 |  | 
17 | COc1ccc(Nc2ncc(C)c(Nc3nc4ccccc4s3)n2)cc1 | > 50 | > 50 | > 50 | > 50 | > 50 |  | 
18 | Cc1cnc(Nc2cccc(F)c2)nc1Nc1nc2ccccc2s1 | 16.3 | 27.8 | > 50 | > 50 | > 50 |  | 

Second part, the compound after the results:

Row | IC50 (HeLa) [µM] | IC50 (HCT-116) [µM] | IC50 (MDA-MB-231) [µM] | IC50 (MCF7) [µM] | IC50 (PC-3) [µM] | IC50 (CDK2/Cyclin A2) [µM] | inhibition [1] [%] | SMILES
19 | > 50 | > 50 | > 50 | > 50 | > 50 |  |  | Cc1cnc(Nc2ccc(F)cc2)nc1Nc1nc2ccccc2s1
20 | 8.77 | 8.62 | 2.79 | 8.34 | 1.43 |  |  | NS(=O)(=O)c1ccc(Nc2ncc(F)c(Nc3nc4ccc(Cl)cc4s3)n2)cc1
21 | 25.4 | 2.63 | 4.74 | 5.85 | 1.27 |  |  | COc1ccc2nc(Nc3nc(Nc4ccc(S(C)(=O)=O)cc4)ncc3F)sc2c1
22 | > 50 | 24 | > 50 | 3.26 | > 50 |  |  | Cc1cnc(Nc2ccc(S(C)(=O)=O)cc2)nc1Nc1nc2ccc(F)cc2s1
23 | 17.2 | 9.18 | 14.3 | > 50 | > 50 |  |  | Cc1ccc2nc(Nc3nc(Nc4ccc(S(C)(=O)=O)cc4)ncc3F)sc2c1
24 | 4.52 | 3.26 | 22.6 | > 50 | > 50 | 0.0165 | 93 | NS(=O)(=O)c1ccc(Nc2ncc(F)c(Nc3nc4ccccc4s3)n2)cc1
25 | 0.66 | 0.9 | 3.87 | 5.74 | 1.64 |  | 82 | Cc1ccc2nc(Nc3ccnc(Nc4ccc(S(N)(=O)=O)cc4)n3)sc2c1
26 | 3.28 | 3.87 | 9.08 | > 50 | 2.71 |  |  | Cc1ccc2nc(Nc3nc(Nc4ccc(S(N)(=O)=O)cc4)ncc3C)sc2c1
27 | 2.8 | 1.66 | 16.8 | > 50 | > 50 | 0.0217 | 91 | Cc1cnc(Nc2ccc(S(N)(=O)=O)cc2)nc1Nc1nc2ccccc2s1
28 | 4.18 | 2.5 | 5.9 | 4.32 | 13.4 |  | 81 | Cc1cnc(Nc2ccc(S(C)(=O)=O)cc2)nc1Nc1nc2ccc(Cl)cc2s1
29 | 3.73 | 2.52 | 9.42 | 8.43 | 5.4 |  | 90 | Cc1cnc(Nc2ccc(S(N)(=O)=O)cc2)nc1Nc1nc2ccc(Cl)cc2s1
30 | 13 | 11.5 | 26.6 | > 50 | > 50 |  |  | COc1ccc2nc(Nc3nc(Nc4ccc(S(N)(=O)=O)cc4)ncc3F)sc2c1
31 | 0.73 | 0.47 | 7.2 | 10.7 | 0.36 |  |  | Cc1ncc(-c2ccnc(Nc3ccc(S(C)(=O)=O)cc3)n2)n1C(C)C [AZD-5438]
32 | > 50 | > 50 | 8.9 | > 50 | > 50 |  |  | CS(=O)(=O)c1ccc(Nc2ncc(F)c(Nc3nc4ccc(F)cc4s3)n2)cc1
33 | 4.13 | 2.27 | 32.7 | > 50 | 2.7 |  |  | COc1ccc2nc(Nc3ccnc(Nc4ccc(S(C)(=O)=O)cc4)n3)sc2c1
34 | 0.46 | 0.76 | 14.8 | 6.55 | > 50 | 0.0378 | 90 | Cc1cnc(Nc2ccc(S(C)(=O)=O)cc2)nc1Nc1nc2ccccc2s1
